Assays:
Type in all cases: functional, cell-based
[1] = target: T1, Melatonin receptor type 1A (Homo sapiens, UniProt P48039); experiment: Agonist activity at MT1 receptor (unknown origin) expressed in HEK293 cells at 0.5 mM by Fluo-8 dye-based calcium assay relative to control
Outline: (§1)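 HEK293 cells grown at 37 °C, 5% CO2 in DMEM with 10% FBS and G418 (400 μg/mL). Seeded at 4 × 10⁴/well on Matrigel-coated plates and grown 24 h. Loaded with Fluo-8 calcium dye for 1 h. Compounds were dissolved in DMSO and diluted in HBSS, then added automatically. Fluorescence was read at room temperature (ex 485 nm, em 525 nm, cut-off 515 nm). Agonistic rate was measured at 0.5 mM.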

[2] = target: T2, Melatonin receptor type 1B (Homo sapiens) (UniProt P49286); experiment: Agonist activity at MT2 receptor (unknown origin) expressed in HEK293 cells at 0.5 mM by Fluo-8 dye-based calcium assay relative to control; outline: as §1
T2 sequence (whole entry): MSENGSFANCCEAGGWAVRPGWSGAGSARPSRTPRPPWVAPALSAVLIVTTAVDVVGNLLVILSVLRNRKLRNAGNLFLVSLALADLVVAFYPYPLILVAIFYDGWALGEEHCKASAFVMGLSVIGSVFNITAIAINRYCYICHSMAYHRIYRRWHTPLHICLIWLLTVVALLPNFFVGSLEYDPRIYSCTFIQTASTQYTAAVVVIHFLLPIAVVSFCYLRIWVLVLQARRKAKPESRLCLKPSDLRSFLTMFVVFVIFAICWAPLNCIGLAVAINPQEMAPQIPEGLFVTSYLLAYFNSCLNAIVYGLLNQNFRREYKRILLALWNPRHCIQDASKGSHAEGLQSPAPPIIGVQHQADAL

[3] = target: T3, Melatonin receptor type 1B (Homo sapiens, UniProt P49286); experiment: Agonist activity at MT2 receptor (unknown origin) expressed in HEK293 cells by Fluo-8 dye-based calcium assay
T3 sequence (P49286 whole entry): T2 sequence (whole entry)

[4] = target: T1, Melatonin receptor type 1A; experiment: Agonist activity at MT1 receptor (unknown origin) expressed in HEK293 cells by Fluo-8 dye-based calcium assay

T1 sequence (P48039 whole entry): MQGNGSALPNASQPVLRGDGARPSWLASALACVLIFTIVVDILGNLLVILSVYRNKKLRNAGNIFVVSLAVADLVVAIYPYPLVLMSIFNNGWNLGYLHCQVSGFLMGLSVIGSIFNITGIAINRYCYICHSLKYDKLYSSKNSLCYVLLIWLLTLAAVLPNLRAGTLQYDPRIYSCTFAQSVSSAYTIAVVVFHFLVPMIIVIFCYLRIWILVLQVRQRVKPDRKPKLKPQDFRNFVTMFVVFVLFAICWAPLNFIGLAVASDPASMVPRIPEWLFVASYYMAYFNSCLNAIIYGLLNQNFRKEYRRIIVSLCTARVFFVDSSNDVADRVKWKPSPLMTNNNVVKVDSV

Row | Compound | Activity [1] | Activity [2] | EC50 [3] | EC50 [4]
1 | CCOCc1cc(Cc2ccc(O)cc2)ccc1O | 37% | 117% | – | –
2 | Oc1ccc(Cc2ccc(O)c(Cc3ccccc3Cc3ccccc3)c2)cc1 | -2.3% | -6.7% | – | –
3 | CCOCc1ccc(O)c(Cc2ccc(O)cc2)c1 | 3.3% | 38.3% | – | –
4 | Oc1ccc(COCc2ccc(O)c(Cc3ccc(O)cc3)c2)cc1 | 25.1% | 59.4% | – | –
5 | Oc1ccc(Cc2ccc(O)c(Cc3ccc(O)cc3)c2)cc1 | 46.5% | 134% | – | –
6 | Oc1ccc(Sc2ccc(O)cc2)cc1 | 44.6% | 94.1% | – | –
7 | CCOCc1cc(Cc2ccc(O)cc2)c(O)c(Cc2ccc(O)c(Cc3ccc(O)cc3)c2)c1 | -5.3% | 29.5% | – | –
8 | CCOCc1ccc(O)c(Cc2ccc(O)c(Cc3ccc(O)cc3)c2)c1 | -5.7% | -10.4% | – | –
9 | Oc1ccc(COc2ccc(Cc3ccc(O)cc3)cc2)cc1 | -5.6% | 15.3% | – | –
10 | Oc1ccc(Cc2ccc(O)c(Cc3ccccc3)c2)cc1 | -8.6% | -6.6% | – | –
11 | Oc1ccc(Cc2cc(Sc3ccc(O)cc3)ccc2O)cc1 | 31.3% | 48.4% | – | –
12 | CC(=O)OC[C@H]1O[C@@H](Oc2ccc(Sc3ccc(O[C@@H]4O[C@H](COC(C)=O)[C@@H](OC(C)=O)[C@H](OC(C)=O)[C@H]4OC(C)=O)cc3)cc2)[C@H](OC(C)=O)[C@@H](OC(C)=O)[C@@H]1OC(C)=O | -0.4% | -3.6% | – | –
13 | Oc1ccc(Cc2ccc(O)cc2)cc1 | 80.3% | 103% | 244 µM | 237 µM
14 | Oc1ccc(Oc2ccc(O)cc2)cc1 | 45.9% | 67.1% | – | –
15 | CC(=O)OC[C@H]1O[C@@H](Oc2ccc(Sc3ccc(O)cc3)cc2)[C@H](OC(C)=O)[C@@H](OC(C)=O)[C@@H]1OC(C)=O | 0.3% | 8.5% | – | –
16 | CCOCc1ccc(O)c(Cc2ccc(O)c(COCC)c2)c1 | -11.2% | 5.3% | – | –
17 | Oc1ccc(Cc2cc(Oc3ccc(O)cc3)ccc2O)cc1 | 37.1% | 51.2% | – | –
18 | CN(c1ccc(O)cc1)c1ccc(O)cc1 | -9.5% | 44.7% | – | –
19 | OC[C@H]1O[C@@H](Oc2ccc(Sc3ccc(O)cc3)cc2)[C@H](O)[C@@H](O)[C@@H]1O | -2.3% | -2.2% | – | –
